The values below come from ChEMBL document CHEMBL1123681, “Molecular modification of anticholinergics as probes for muscarinic receptors. 2. Amino esters of alpha-methyltropic acid” (J Med Chem, 1987).

One may read the Inhibition as the share of the control response that was lost under treatment. Broadly, the pA2 is a measure of antagonist potency on a negative log scale.

The structures appear in SMILES notation.

The species named for data set [1] is Rattus norvegicus. The experiment in a line: Relative potency with respect to (+/-)-3-Hydroxy-2-methyl-2-phenyl-propionic acid 2-diethylamino-ethyl ester in isolated rat ileum preparation. The data set is classed as functional.
Another data set deals with ileum (Cavia porcellus). The data set can be described thus: Antispasmodic activity was calculated as molar concentration of antagonist that inhibited 50% of a standard contraction response from isolated guinea pig ileum preparation. The conditions noted are these: read-out: ID50 (the source's name).
The species named for data set [2] is Cavia porcellus. The data set can be described thus: Ability to inhibit 50% standard contraction response of the guinea pig ileal tissue was measured with increasing concentrations of Acetylcholine (ACh) in the tissue bath. The data set is classed as functional.
The species entered for data set [3] is Rattus norvegicus. The experiment in a line: Antispasmodic activity was calculated as molar concentration of antagonist that inhibited 50% of a standard contraction response from isolated rat ileum preparation. The data set is classed as functional. The settings on record: read-out: ID50 (the source's name).
For data set [4], the species on record is Rattus norvegicus. The experiment in a line: (§1) Antispasmodic activity was measured as uM). In kind it is functional.
Data set [5] is filed under the species Rattus norvegicus. Described as §1. The data set is classed as functional. The source holds these as a separate data set.
Data set [6] is filed under the species Rattus norvegicus. The description is as §1. The data set is classed as functional. The source holds these as a separate data set.
For data set [7], the species on record is Rattus norvegicus. The experiment in a line: Antispasmodic activity calculated as ability of compound to block ACh-induced contractions of the ileum and expressed as pA2. In kind it is functional, organism-based. The settings on record: for Kb: Rattus norvegicus, Ileum, read-out: pA2 (converted). In a few lines: (§2)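 Ileum from overnight-fasted rats killed by cervical dislocation, suspended in aerated Tyrode solution and recorded via force-displacement transducer. Contractions measured across increasing ACh concentrations, then ACh responses with antagonist present. pA2 derived by the Ariens–van Rossum method as the mean from linear regression of two or more experiments at four or more dose levels. ID50 is the molar antagonist concentration inhibiting 50% of a standard contraction.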

The species named for data set [8] is Cavia porcellus. The experiment in a line: Ability to inhibit 50% standard contraction response of the guinea pig ileal tissue was measured with increasing concentrations of Acetylcholine (ACh) in the tissue bath.
For data set [9], the species on record is Rattus norvegicus. The experiment in a line: Antispasmodic activity was measured as percent reduction in rat ileum contraction against 300 ug/mL barium chloride 3 ug/mL (6.4X 10E-6 uM). The data set is classed as functional. Put shortly: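 Rat ileum strips in a tissue bath were contracted with a standard BaCl2 dose (300 μg/mL), chosen from a preliminary dose-response, then washed back to baseline. Test compound was added and equilibrated for 10 min. Without washout, the same BaCl2 dose was given again. Percent inhibition was taken from the contraction before versus after compound.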

Data set [10] is filed under the species Cavia porcellus. The experiment in a line: Antispasmodic activity was determined from isolated guinea pig ileum preparation.
For data set [11], the species on record is Rattus norvegicus. The experiment in a line: Antispasmodic activity was calculated according to Ariens and van Rossum from isolated rat ileum preparations. The settings on record: read-out: pA2 (converted). In kind it is functional. Put shortly: as §2
For data set [12], the species on record is Rattus norvegicus. The experiment in a line: Antispasmodic activity was measured as percent reduction in rat ileum contraction against 300 ug/mL barium chloride 0.5 ug/mL (1.5 X 10E-6 uM). The data set is classed as functional. In a few lines: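 Ileum strips from overnight-fasted rats killed by cervical dislocation, held in a tissue bath with force-displacement transducer recording. BaCl2 at 300 µg/mL, a standard dose set by a preliminary dose-response study, induced contraction; tissue washed back to baseline. Test agent equilibrated 10 min, then the same BaCl2 dose was added without washout. Percent inhibition was taken from contraction before versus after agent.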

In the data set filed under Rattus norvegicus [1], `CCN(CC)CCOC(=O)C(C)(COC(C)=O)c1ccccc1.Cl` (stereo unspecified) came in with a Relative potency of 0.8. Further, the IC50 in the data set on ileum (Cavia porcellus) is 394 nM.

With `CCN(CC)CCOC(=O)C(C)(CF)c1ccccc1.Cl` (stereo unspecified), the ID50 in the data set filed under Cavia porcellus [2] worked out at 411 nM. In addition, the IC50 in the data set filed under Rattus norvegicus [3] (Rattus norvegicus, Ileum) is 301 nM. In addition, the Inhibition in the data set listed under Rattus norvegicus [4] was found to be 24%; in the data set filed under Rattus norvegicus [5] it was 35.7%; in the data set filed under Rattus norvegicus [6] it was 15.7%. Moreover, the Relative potency in the data set filed under Rattus norvegicus [1] came to 1.04. In addition, the Kb in the data set filed under Rattus norvegicus [7] is 302 nM.

Turning to `CCN(CC)CCOC(=O)C(C)(CCl)c1ccccc1.Cl` (stereo unspecified), the IC50 in the data set listed under Rattus norvegicus [3] (Rattus norvegicus, Ileum) is 554 nM. Further, the Relative potency in the data set filed under Rattus norvegicus [1] worked out at 0.57. For the same molecule, the Kb in the data set listed under Rattus norvegicus [7] was 550 nM. For the same molecule, the ID50 in the data set listed under Cavia porcellus [8] was found to be 1170 nM.

In the case of `CCN(CC)CCOC(=O)C(C)(CI)c1ccccc1.Cl` (stereo unspecified), in the data set filed under Rattus norvegicus [3] (Rattus norvegicus, Ileum), the IC50 was 38.7 nM. For the same molecule, the Relative potency in the data set listed under Rattus norvegicus [1] turned out to be 8.11. For the same molecule, in the data set listed under Rattus norvegicus [7], the Kb is 38.9 nM.

In the case of `CCN(CC)CCOC(=O)C(C)(CBr)c1ccccc1.Cl` (stereo unspecified), the IC50 in the data set filed under Rattus norvegicus [3] (Rattus norvegicus, Ileum) was 127 nM. In the data set listed under Rattus norvegicus [1], this molecule showed a Relative potency of 2.47. The Kb in the data set listed under Rattus norvegicus [7] is 126 nM.

In the case of `CCN(CC)CCOC(=O)C(C)(COS(=O)(=O)c1ccc(C)cc1)c1ccccc1.Cl` (racemic), in the data set filed under Rattus norvegicus [3], the IC50 is 38.9 nM. This molecule also came in with an Inhibition in the data set listed under Rattus norvegicus [9] of 33%. The molecule also showed a Relative potency in the data set listed under Rattus norvegicus [1] of 8.07. Besides, the pA2 in the data set filed under Rattus norvegicus [7] is 7.41.

Regarding `CCN(CC)CCOC(=O)C(C)(CO)c1ccccc1.Cl` (racemic), the ID50 in the data set listed under Cavia porcellus [2] came out at 483 nM. Further, the IC50 in the data set listed under Rattus norvegicus [3] was 314 nM. The pA2 in the data set listed under Rattus norvegicus [7] is 6.5.

Take `CCN(CC)CCOC(=O)C(C)(CO)c1ccccc1.Cl` (single isomer, unassigned; (+)): the “Log K” value in the data set filed under Cavia porcellus [10] is recorded as 6.13. For the same molecule, the IC50 in the data set listed under Rattus norvegicus [3] is 1140 nM. In the data set listed under Rattus norvegicus [1], this molecule gave a Relative potency of 0.27. In addition, the pA2 in the data set listed under Rattus norvegicus [7] is given as 5.94.

Turning to `CCN(CC)CCOC(=O)C(C)(CO)c1ccccc1.Cl` (single isomer, unassigned; (-)), the “Log K” value in the data set listed under Cavia porcellus [10] came to 7.996. The IC50 in the data set filed under Rattus norvegicus [3] was 16.3 nM. Moreover, in the data set listed under Rattus norvegicus [1], the Relative potency amounted to 19.26. In the data set listed under Rattus norvegicus [11], the Kb is 16.2 nM.

As for `CCN(CC)CCOC(=O)C(C)(COS(=O)(=O)c1ccc(C)cc1)c1ccccc1.Cl` (stereo in doubt; 2a), the IC50 in the data set listed under Rattus norvegicus [3] is 31 nM. The molecule also came in with a Relative potency in the data set filed under Rattus norvegicus [1] of 10.13. Moreover, the pA2 in the data set listed under Rattus norvegicus [7] was 7.51.

As for `CCN(CC)CCOC(=O)C(C)(COS(=O)(=O)c1ccc(C)cc1)c1ccccc1.Cl` (stereo in doubt; 2b), the IC50 in the data set listed under Rattus norvegicus [3] is 172 nM. The molecule further returned a Relative potency in the data set filed under Rattus norvegicus [1] of 1.83. In addition, the pA2 in the data set filed under Rattus norvegicus [7] is reported as 6.77.

In the case of `CN1[C@@H]2CC[C@H]1C[C@@H](OC(=O)C(CO)c1ccccc1)C2` (stereo partly specified) [ATROPINE], the Inhibition in the data set listed under Rattus norvegicus [12] amounted to 5.9%.
